Laboratory results reported in ChEMBL document CHEMBL1140864, “The synthesis of ursolic acid derivatives with cytotoxic activity and the investigation of their preliminary mechanism of action” (Bioorg Med Chem, 2009).

What was measured:
SK-OV-3 [1] = experiment: Antiproliferative activity against human SKOV3 cells after 96 hrs by MTT assay; format: functional, cell-based; conditions: SK-OV-3, 96 h
Summary of the method: (§1)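 Cells grown in RPMI 1640 with 10% FBS and penicillin/streptomycin at […] °C, 5% CO2. Trypsinised cells seeded at 1.0–2.0 × 10³ per well overnight, then exposed to a concentration range in medium for 96 h. MTT (1 mg/mL) added for 4 h, formazan dissolved in DMSO, read at 490 nm. IC50 is the concentration that cuts cell number to 50%; at least three repeats.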

BGC-823 [2] = experiment: Antiproliferative activity against human BGC823 cells after 96 hrs by MTT assay; format: functional, cell-based; conditions: BGC-823, 96 h; summary of the method: as §1
HeLa [3] = experiment: Antiproliferative activity against human HeLa cells at 10 uM after 96 hrs by MTT assay; format: functional
Summary of the method: (§2)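 Same MTT set-up (RPMI 1640/10% FBS, 1.0–2.0 × 10³ cells per well, 96 h exposure, 4 h MTT, formazan in DMSO read at 490 nm). Value is the percent inhibition at a single 10 µM concentration. Experiments repeated at least three times.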

HeLa [4] = experiment: Antiproliferative activity against human HeLa cells after 96 hrs by MTT assay; format: functional, cell-based; summary of the method: as §1
BGC-823 [5] = experiment: Antiproliferative activity against human BGC823 cells at 10 uM after 96 hrs by MTT assay; format: functional; conditions: BGC-823, 96 h; summary of the method: as §2
SK-OV-3 [6] = experiment: Antiproliferative activity against human SKOV3 cells at 10 uM after 96 hrs by MTT assay; format: functional; conditions: SK-OV-3, 96 h; summary of the method: as §2
HeLa [7] = experiment: Cell cycle arrest in human HeLa cells by accumulation at G1 phase at 2.5 uM after 24 hrs using PI staining by flow cytometry; format: functional
Summary of the method: (§3)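 HeLa cells exposed for 24 h to 2.5, 5.0 or 10.0 µM; vehicle control 0.1% DMSO. Cellular DNA stained with propidium iodide, and cell-cycle phase fractions measured by flow cytometry. Experiments done three times.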

HeLa [8] = experiment: Cell cycle arrest in human HeLa cells by accumulation at S phase at 2.5 uM after 24 hrs using PI staining by flow cytometry; format: functional; summary of the method: as §3
HeLa [9] = experiment: Cell cycle arrest in human HeLa cells by accumulation at G2/M phase at 2.5 uM after 24 hrs using PI staining by flow cytometry; format: functional; summary of the method: as §3
HeLa [10] = experiment: Cell cycle arrest in human HeLa cells by accumulation at G1 phase at 5.0 uM after 24 hrs using PI staining by flow cytometry; format: functional; summary of the method: as §3
HeLa [11] = experiment: Cell cycle arrest in human HeLa cells by accumulation at S phase at 5.0 uM after 24 hrs using PI staining by flow cytometry; format: functional; summary of the method: as §3
HeLa [12] = experiment: Cell cycle arrest in human HeLa cells by accumulation at G2/M phase at 5.0 uM after 24 hrs using PI staining by flow cytometry; format: functional; summary of the method: as §3
HeLa [13] = experiment: Cell cycle arrest in human HeLa cells by accumulation at G1 phase at 10.0 uM after 24 hrs using PI staining by flow cytometry; format: functional; summary of the method: as §3
HeLa [14] = experiment: Cell cycle arrest in human HeLa cells by accumulation at S phase at 10.0 uM after 24 hrs using PI staining by flow cytometry; format: functional; summary of the method: as §3
HeLa [15] = experiment: Cell cycle arrest in human HeLa cells by accumulation at G2/M phase at 10.0 uM after 24 hrs using PI staining by flow cytometry; format: functional; summary of the method: as §3
HeLa [16] = experiment: Induction of apoptosis in human HeLa cells assessed as apoptotic cells at 10 uM by flow cytometry; format: functional
Summary of the method: (§4)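 HeLa cells given 2.5, 5.0 or 10.0 µM and stained with propidium iodide. Apoptotic cells counted by flow cytometry as nuclei with sub-diploid DNA content, the region below the G1 peak; untreated cells served as control. Run three times.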

HeLa [17] = experiment: Induction of apoptosis in human HeLa cells assessed as sub-diploid DNA content after 24 hrs by flow cytometry; format: functional, cell-based; summary of the method: as §4
HeLa [18] = experiment: Induction of apoptosis in human HeLa cells assessed as DNA fragmentation after 24 hrs by agarose gel electrophoresis; format: functional, cell-based
Summary of the method: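 HeLa cells treated for 24 h, washed twice in PBS and lysed in 100 mM NaCl, 10 mM Tris–HCl pH 8.0, 25 mM EDTA, 0.1 mg/ml proteinase K at 50 °C for 12 h. DNA taken through phenol/chloroform/isoamyl alcohol and chloroform/isoamyl alcohol extraction, centrifuged at 12,000g for 30 min, then run on an agarose gel to look for laddering.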

SMILES	IC50 (BGC-823 [2]) [µM]	inhibition at 10 µM (HeLa [3]) [%]	IC50 (HeLa [4]) [µM]	inhibition at 10 µM (BGC-823 [5]) [%]	also measured
CC(=O)O[C@H]1C(=O)[C@@]2(C)[C@H]([C@H](OC(=O)c3ccccc3)[C@]3(O)C[C@H](OC(=O)[C@H](O)[C@@H](NC(=O)c4ccccc4)c4ccccc4)C(C)=C1C3(C)C)[C@]1(OC(C)=O)CO[C@@H]1C[C@@H]2O [PACLITAXEL]	0.016	–	–	–	IC50 (SK-OV-3 [1]): 0.001 µM
CC(=O)O[C@H]1CC[C@]2(C)[C@H]3CC=C4[C@@H]5[C@@H](C)[C@H](C)CC[C@]5(C(=O)Nc5ccccc5CO)CC[C@@]4(C)[C@]3(C)CC[C@H]2C1(C)C	–	77.5	1.63	–	–
COC(=O)C(NC(=O)[C@]12CC[C@@H](C)[C@H](C)[C@H]1C1=CC[C@@H]3[C@@]4(C)CC[C@H](OC(C)=O)C(C)(C)[C@@H]4CC[C@@]3(C)[C@]1(C)CC2)C(C)O (stereo not given in full)	–	55.9	6.86	–	–
COC(=O)CNC(=O)[C@]12CC[C@@H](C)[C@H](C)[C@H]1C1=CC[C@@H]3[C@@]4(C)CC[C@H](OC(C)=O)C(C)(C)[C@@H]4CC[C@@]3(C)[C@]1(C)CC2	> 10	61.7	4.86	17.9	–
CC(=O)O[C@H]1CC[C@]2(C)[C@H]3CC=C4[C@@H]5[C@@H](C)[C@H](C)CC[C@]5(C(=O)NCCO)CC[C@@]4(C)[C@]3(C)CC[C@H]2C1(C)C	–	50.3	10.8	–	–
COC(=O)C(CO)NC(=O)[C@]12CC[C@@H](C)[C@H](C)[C@H]1C1=CC[C@@H]3[C@@]4(C)CC[C@H](OC(C)=O)C(C)(C)[C@@H]4CC[C@@]3(C)[C@]1(C)CC2 (stereo not given in full)	> 10	59.9	4.3	15.7	–
CC(=O)O[C@H]1CC[C@]2(C)[C@H]3CC=C4[C@@H]5[C@@H](C)[C@H](C)CC[C@]5(C(=O)O)CC[C@@]4(C)[C@]3(C)CC[C@H]2C1(C)C [O-ACETYLURSOLIC ACID]	–	37.8	> 10	–	–
C[C@H]1[C@H](C)CC[C@]2(C(=O)O)CC[C@]3(C)C(=CC[C@@H]4[C@@]5(C)CC[C@H](O)C(C)(C)[C@@H]5CC[C@]43C)[C@H]12 [URSOLIC ACID]	> 10	12.4	> 10	10.2	inhibition at 10 µM (SK-OV-3 [6]): 9.06%; IC50 (SK-OV-3 [1]): > 10 µM
CCC(C)C(NC(=O)[C@]12CC[C@@H](C)[C@H](C)[C@H]1C1=CC[C@@H]3[C@@]4(C)CC[C@H](O)C(C)(C)[C@@H]4CC[C@@]3(C)[C@]1(C)CC2)C(=O)O (stereo not given in full)	–	16.8	> 10	–	inhibition at 10 µM (SK-OV-3 [6]): 5.01%; IC50 (SK-OV-3 [1]): > 10 µM
CCC(C)C(NC(=O)[C@]12CC[C@@H](C)[C@H](C)[C@H]1C1=CC[C@@H]3[C@@]4(C)CC[C@H](OC(C)=O)C(C)(C)[C@@H]4CC[C@@]3(C)[C@]1(C)CC2)C(=O)OC (stereo not given in full)	–	15.9	> 10	–	–
CC(=O)OCC(C)NC(=O)[C@]12CC[C@@H](C)[C@H](C)[C@H]1C1=CC[C@@H]3[C@@]4(C)CC[C@H](OC(C)=O)C(C)(C)[C@@H]4CC[C@@]3(C)[C@]1(C)CC2 (stereo not given in full)	8.3	69.3	2.62	56.3	inhibition at 10 µM (SK-OV-3 [6]): 70.5%; IC50 (SK-OV-3 [1]): 2.24 µM; Activity (HeLa [7]): 47%; Activity (HeLa [8]): 39.4%; Activity (HeLa [9]): 13.6%; Activity (HeLa [10]): 46.7%; Activity (HeLa [11]): 44.8%; Activity (HeLa [12]): 8.5%; Activity (HeLa [13]): 36.7%; Activity (HeLa [14]): 54%; Activity (HeLa [15]): 9.3%; Activity (HeLa [16]): 32.5%; Activity (HeLa [17]): Dose-dependent effect; Activity (HeLa [18]): Dose-dependent effect
COC(=O)C(Cc1ccc(O)cc1)NC(=O)[C@]12CC[C@@H](C)[C@H](C)[C@H]1C1=CC[C@@H]3[C@@]4(C)CC[C@H](OC(C)=O)C(C)(C)[C@@H]4CC[C@@]3(C)[C@]1(C)CC2 (stereo not given in full)	> 10	51.5	9.04	41.6	–
CC(=O)O[C@H]1CC[C@]2(C)[C@H]3CC=C4[C@@H]5[C@@H](C)[C@H](C)CC[C@]5(C(=O)NC(C)CO)CC[C@@]4(C)[C@]3(C)CC[C@H]2C1(C)C (stereo not given in full)	–	58.4	5.44	–	–
COC(=O)C(Cc1ccccc1)NC(=O)[C@]12CC[C@@H](C)[C@H](C)[C@H]1C1=CC[C@@H]3[C@@]4(C)CC[C@H](OC(C)=O)C(C)(C)[C@@H]4CC[C@@]3(C)[C@]1(C)CC2 (stereo not given in full)	–	32.9	> 10	–	–
C[C@H]1[C@H](C)CC[C@]2(C(=O)NC(Cc3ccc(O)cc3)C(=O)O)CC[C@]3(C)C(=CC[C@@H]4[C@@]5(C)CC[C@H](O)C(C)(C)[C@@H]5CC[C@]43C)[C@H]12 (stereo not given in full)	–	23.6	> 10	–	–
CC(O)C(NC(=O)[C@]12CC[C@@H](C)[C@H](C)[C@H]1C1=CC[C@@H]3[C@@]4(C)CC[C@H](O)C(C)(C)[C@@H]4CC[C@@]3(C)[C@]1(C)CC2)C(=O)O (stereo not given in full)	–	22	> 10	–	–
C[C@H]1[C@H](C)CC[C@]2(C(=O)NC(CO)C(=O)O)CC[C@]3(C)C(=CC[C@@H]4[C@@]5(C)CC[C@H](O)C(C)(C)[C@@H]5CC[C@]43C)[C@H]12 (stereo not given in full)	–	16.8	> 10	–	–
CC(=O)OCc1ccccc1NC(=O)[C@]12CC[C@@H](C)[C@H](C)[C@H]1C1=CC[C@@H]3[C@@]4(C)CC[C@H](OC(C)=O)C(C)(C)[C@@H]4CC[C@@]3(C)[C@]1(C)CC2	> 10	30.5	> 10	13	inhibition at 10 µM (SK-OV-3 [6]): 1.19%; IC50 (SK-OV-3 [1]): > 10 µM
CC(=O)OCCNC(=O)[C@]12CC[C@@H](C)[C@H](C)[C@H]1C1=CC[C@@H]3[C@@]4(C)CC[C@H](OC(C)=O)C(C)(C)[C@@H]4CC[C@@]3(C)[C@]1(C)CC2	> 10	73.5	1.13	42	inhibition at 10 µM (SK-OV-3 [6]): 54.8%; IC50 (SK-OV-3 [1]): 6.09 µM; Activity (HeLa [7]): 41.1%; Activity (HeLa [8]): 49.8%; Activity (HeLa [9]): 9.2%; Activity (HeLa [10]): 41.8%; Activity (HeLa [11]): 45.9%; Activity (HeLa [12]): 12.3%; Activity (HeLa [13]): 51.1%; Activity (HeLa [14]): 44.8%; Activity (HeLa [15]): 4.2%; Activity (HeLa [16]): 35.3%; Activity (HeLa [17]): Dose-dependent effect; Activity (HeLa [18]): Dose-dependent effect
C[C@H]1[C@H](C)CC[C@]2(C(=O)NC(Cc3ccccc3)C(=O)O)CC[C@]3(C)C(=CC[C@@H]4[C@@]5(C)CC[C@H](O)C(C)(C)[C@@H]5CC[C@]43C)[C@H]12 (stereo not given in full)	–	27.5	> 10	–	–
C[C@H]1[C@H](C)CC[C@]2(C(=O)NCC(=O)O)CC[C@]3(C)C(=CC[C@@H]4[C@@]5(C)CC[C@H](O)C(C)(C)[C@@H]5CC[C@]43C)[C@H]12	–	15.6	> 10	–	–
